The source made the active and inactive calls. The rule behind the calls is not given here.
Experiments:
HepG2 [1] = assay: Lipid lowering activity in human HepG2 cells assessed as reduction in oleic acid-induced intracellular cholesterol level at 2.5 to 10 uM after 24 hrs […]; format: functional, cell-based
Summary of the method: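 HepG2 at 90% confluence treated 24 h with compound (2.5, 5.0, 10.0 μM) or simvastatin 10 μM in high-glucose DMEM containing 100 μM oleic acid. Blank was serum-free DMEM, OA-only as negative control. Intracellular total cholesterol and triglyceride measured with commercial kits per manufacturer. Means ± SEM of at least three experiments.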

HepG2 [2] = assay: Lipid lowering activity in human HepG2 cells assessed as reduction in oleic acid-induced triglyceride level at 2.5 to 10 uM after 24 hrs by oil red O staining based spectrophotometric method; format: functional, cell-based
Candida albicans = assay: Antifungal activity against Candida albicans by double dilution method; format: functional, organism-based
Summary of the method: (§1)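 Broth doubling-dilution assay against E. coli, S. aureus, C. albicans and B. subtilis, with chloramphenicol as positive control.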

A549 = assay: Cytotoxicity against human A549 cells; format: functional, cell-based
Summary of the method: (§2)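 HeLa, BEL-7402, HEK-293, HCT-116 and A549 lines tested by MTT or SRB method, with doxorubicin as positive control.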

Escherichia coli = assay: Antibacterial activity against Escherichia coli after 20 hrs by double dilution method; format: functional, organism-based; summary of the method: as §1
Bel-7402 = assay: Cytotoxicity against human Bel7402 cells; format: functional, cell-based; summary of the method: as §2
HEK293 = assay: Cytotoxicity against human HEK293 cells; format: functional, cell-based; summary of the method: as §2
HepG2 [3] = assay: Lipid lowering activity in human HepG2 cells assessed as reduction in oleic acid-induced lipid accumulation at 2.5 to 10 uM after 24 hrs by oil red O staining based spectrophotometric method; format: functional, cell-based
Summary of the method: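 HepG2 in high-glucose DMEM/10% FBS at 37 °C, 5% CO2, grown to 90% confluence. Treated 24 h with compound (2.5, 5.0, 10.0 μM) or simvastatin 10 μM in high-glucose DMEM plus 100 μM oleic acid. Blank was serum-free DMEM alone, negative control OA alone. Neutral lipid by oil-red O staining, read spectrophotometrically at 358 nm. Means ± SEM, ≥3 experiments.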

Bacillus subtilis = assay: Antibacterial activity against Bacillus subtilis after 20 hrs by double dilution method; format: functional, organism-based; summary of the method: as §1
Staphylococcus aureus = assay: Antibacterial activity against Staphylococcus aureus after 20 hrs by double dilution method; format: functional, organism-based; summary of the method: as §1
HCT-116 = assay: Cytotoxicity against human HCT116 cells; format: functional, cell-based; summary of the method: as §2
HepG2 [4] = assay: Cytotoxicity against human HepG2 cells assessed as reduction in cell viability at 20 uM after 20 hrs by MTT assay; format: cell-based; settings: hepg2, 20 h
Summary of the method: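 HepG2 grown in high-glucose DMEM with 10% FBS at 37 °C, 5% CO2. Once confluent, incubated 20 h with compound. Medium then replaced with fresh medium containing 10% sterile-filtered MTT for 4 h. Formazan dissolved in isopropanol, absorbance read at 570 nm with 630 nm reference. Viability expressed as % of blank wells. Means ± SEM of at least three experiments.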

HeLa = assay: Cytotoxicity against human HeLa cells; format: functional, cell-based; summary of the method: as §2

| SMILES | Activity (HepG2 [1]) | Activity (HepG2 [2]) | Activity (Candida albicans) | Activity (A549) | Activity (Escherichia coli) | Activity (Bel-7402) | Activity (HEK293) | Activity (HepG2 [3]) | Activity (Bacillus subtilis) | Activity (Staphylococcus aureus) | Activity (HCT-116) | Activity (HepG2 [4]) | Activity (HeLa) |
| --- | --- | --- | --- | --- | --- | --- | --- | --- | --- | --- | --- | --- | --- |
| CCC[C@@H]1C/C=C(\C)C(=O)CC(=O)N[C@H](Cc2ccccc2)C(=O)N2CCC[C@H]2C(=O)O1 | Active | Active | inactive | inactive | inactive | inactive | inactive | Active | inactive | inactive | inactive | Non-Toxic | inactive |
| CCC[C@@H]1C/C=C(\C)C(=O)CC(=O)N[C@H](Cc2ccccc2)C(=O)N2CCC[C@@H]2C(=O)O1 |  |  | inactive | inactive | inactive | inactive | inactive |  | inactive | inactive | inactive |  | inactive |

— ChEMBL document CHEMBL4251675, “Saroclides A and B, Cyclic Depsipeptides from the Mangrove-Derived Fungus Sarocladium kiliense HDN11-112” (J Nat Prod, 2018)
